Most compounds without a hit are left out; they make up all but 12% or so of the library.
Diaph act CS: compounds boosting diaphorase resazurin reduction – biochemical, uHTS, resorufin fluorescence, counter-screen for diaphorase-coupled primary assays, primary screen; hit rate 0.005% among 190,000; activation factor at 20 µM; Diaphorase/resazurin coupled assay, 16 min; stronger effect = higher value; 1 = vehicle wells, 0 = NADH-free wells;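 active = diaphorase activity raised at least twofold by the compound at 20 µM; inactive = activation factor below 2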
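Material: purified diaphorase enzyme from Clostridium kluyveri; Also added: 0.114 mM NADH and 0.1 mM resazurin, final amounts; Doses: single compound dose of 20 µM, 1% DMSO final; Times: 16 min enzyme reaction, ambient temperature; Detection: resorufin fluorescence, excitation 544 nm, emission 590 nm; Measure: increased resorufin signal from activators or reducing compounds.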
Diaph inh CS: diaphorase inhibitors and chemical oxidizers, primary screen, counter-screen for diaphorase-coupled primary assays, biochemical, uHTS, resorufin fluorescence. hit rate 0.69% among 190,000. inhibition, % at 20 µM. AID 1217, 2008. diaphorase resazurin-to-resorufin fluorescence, NADH, 16 min; bacterial (C. kluyveri) enzyme, not human;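 active = primary screen inhibition at 20 µM above a set limit, cut at about 50% in these data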;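 also: plate controls were DMSO with full reaction for no effect and wells lacking NADH for full effect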
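Assay system: diaphorase enzyme from Clostridium kluyveri. Quantity: enzyme working solution with 0.14 U/mL diaphorase. Schedule: reaction incubation of 16 min at room temperature. Technique: resorufin fluorescence, excitation 544 nm, emission 590 nm. Controls: No-NADH positive control and DMSO neutral control.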
Cl transport mod: KCC2 cotransporter modulators, thallium flux, primary screen, cell-based, HEK293 KCC2, FluoZin-2 fluorescence, MLSMR | Solute carrier family 12 member 5 (Homo sapiens), Q9H2X9 | B-score of Tl+ flux slope (higher = more flux/activation; lower = inhibition) at 10 µM | KCC2 cells, thallium flux FluoZin-2 fluorescence | hit rate 2.2% among 190,000;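 active = thallium flux slope and its plate-corrected score both differing from the plate sample mean at a set confidence after two filtering rounds, in either direction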;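 also: slope of fluorescence scaled to starting intensity during 10 to 20 s after thallium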
ROMK primary: ROMK potassium channel modulators, primary screen, cell-based, thallium flux, MLSMR library. hit rate 2% among 130,000. Tet-inducible ROMK, thallium flux fluorescence; actives lie on both sides. ATP-sensitive inward rectifier potassium channel 1 (Homo sapiens), P48048. B-score at 10 µM. AID 1918, 2009;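 active = signal ratio slope over the read window, or its plate-corrected B-score, at least 3 SD from the plate mean, either direction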;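 also: B-score of the F/F0 ratio slope over 7 to 12 s after thallium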
Target sequence (P48048 whole entry, looked up): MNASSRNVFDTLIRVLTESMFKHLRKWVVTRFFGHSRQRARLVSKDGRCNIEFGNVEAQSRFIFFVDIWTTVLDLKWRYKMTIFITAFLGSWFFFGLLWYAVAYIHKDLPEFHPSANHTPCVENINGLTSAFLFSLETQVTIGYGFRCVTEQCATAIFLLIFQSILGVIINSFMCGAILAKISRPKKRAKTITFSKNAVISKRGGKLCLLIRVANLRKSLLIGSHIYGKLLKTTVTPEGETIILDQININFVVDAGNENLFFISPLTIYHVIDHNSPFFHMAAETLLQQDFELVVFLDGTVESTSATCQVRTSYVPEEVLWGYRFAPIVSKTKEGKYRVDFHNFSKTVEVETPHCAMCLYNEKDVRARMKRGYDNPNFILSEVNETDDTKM
WT yeast gro inh: growth inhibition of WT strain, primary screen, mitochondrial fusion inhibitor project, WT and mutant strains, chemical genetic; mitochondrial fusion phenotypic screen; inhibition, % at 10 µM; hit rate 2.1% among 190,000; in the data active = inhibition above about 58%; tested in S. cerevisiae
Lmaj promast: Leishmania major promastigote growth inhibition, primary screen. Leishmania major promastigotes, resazurin fluorescence viability. inhibition, % at 10 µM. hit rate 9% among 200,000; in the data active = inhibition above about 50%;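 also: promastigotes grown with compound for 44 hours at 28 °C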
ROMK hit retest: ROMK channel modulator hit retest, confirmation, cell-based, thallium flux, duplicate, resupplied hits; shares compounds with ROMK primary; fluorescence ratio; stronger effect = lower value; normalized thallium flux (F/F0 slope) at 10 µM; hit rate 54% among 3,000; AID 1917, 2009;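 active = Flux at 10 µM at least 3 SD below or above vehicle control mean in one or both replicates; inconclusive = no clear call, values can overlap the other calls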
* = called active by the depositor; i = inactive; ? = inconclusive; · = no result given.

SMILES	Diaph act CS	Diaph inh CS	Cl transport mod	ROMK primary	WT yeast gro inh	Lmaj promast	ROMK hit retest
CC(C)NC(C)C(=O)C12CC3CC(CC(C3)C1)C2 (stereo unspecified)	1	4.9	-0.251	1.58*	-3.5	-0.5	?
COC1CC(OC2CCC3(C)C(CCC4C3CCC3(C)C(C5=CC(=O)OC5)C(OC(C)=O)CC43O)C2)OC(C)C1OC1OC(COC2OC(CO)C(O)C(O)C2O)C(O)C(O)C1O (stereo unspecified)	·	·	0.62	·	·	·	?
Cc1ccc(OCC(=O)N2CCN(CC3CC4C=CC3C4)CC2)cc1 (stereo unspecified)	0.8	19.9	·	-2.11*	-9.7	77.7*	0.0665*
COc1cc(/C=C/[N+](=O)[O-])ccc1O	0.7	28.7	0.00711	-6.99*	31.2	96.7*	0.051*
N#CCCn1cc(C(=O)Nc2ccc(F)cc2)c(-c2ccc([N+](=O)[O-])cc2)n1	0.9	11.5	0.506	0.0843	2.3	-3.8	·
CCOc1ccccc1-n1c(O)c(C=Nc2ccc(N(CC)CC)cc2)c(=O)[nH]c1=O	0.6	41.3	-1.6	2.66*	7.4	8.4	0.0798
c1ccc(CCNCc2ccccc2)cc1	0.9	11.6	0.68	·	22.9	12.3	·
C[C@@H]1O[C@@H](O[C@H]2C[C@@H](O)[C@]3(CO)[C@H]4[C@H](O)C[C@]5(C)[C@@H](C6COC(=O)C6)CC[C@]5(O)[C@@H]4CC[C@]3(O)C2)[C@H](O)[C@H](O)[C@H]1O (stereo partly specified)	0.9	5.6	0.766	·	-3.2	-1.6	0.064*
O=C1C2CCCN2C(c2ccncc2)N1c1ccc(Cl)c(Cl)c1 (stereo unspecified)	0.8	16.2	0.471	·	2.9	0.1	·
CN1CCc2nc3ccc(F)cc3c(C(N)=O)c2C1	1	3.5	-0.0609	·	41.6	0.6	·
CC12CNCC(C)(CNC1)C2O (stereo unspecified)	0.9	9.7	-0.645	·	2.7	-4.2	·
CCOC(=O)C1=C(N)OC2=C(C(=O)CCC2)C12C(=O)N1c3c(ccc(C)c32)C(C)=CC1(C)C (stereo unspecified)	0.9	10.9	-0.932	-5.89*	4.1	78.7*	0.0587*
CCn1c(O)c(C=Nc2ccc(N3CCOCC3)c(Br)c2)c(=O)n(CC)c1=S	0.8	17.2	i	-5.3*	-23.7	-6.7	0.0789
N#CC(c1ccccc1)N1CCOCC1 (stereo unspecified)	·	·	1.38	·	·	·	·
NP(=O)(OCC(F)(F)F)Oc1ccc(Cl)cc1 (stereo unspecified)	1	-0.2	-0.313	·	-19.8	-0.4	·
CCC(=NCCCN1CCOCC1)c1c(O)n(-c2ccccc2C)c(=O)[nH]c1=O	·	·	0.448	·	·	·	·
CCCC(C)n1[nH]c(=O)c2c1NC(=O)CSC2c1ccc(OC)cc1 (stereo unspecified)	0.9	11.8	-0.102	2.27*	17.5	-0.6	?
O=c1[nH]c(=O)n(-c2ccccc2)c(O)c1/C=C1/C(c2ccccc2)=Nc2ccccc21	0.8	17.3	-0.878	-5.41*	51.5	78.8*	0.0546*
CCN(CC)c1ccc(N=Cc2c(O)n(-c3ccccc3)c(=O)[nH]c2=O)cc1	·	·	-0.923	-0.28	·	·	·
NP(=O)(Oc1ccccc1Cl)Oc1ccccc1Cl	0.8	18.0	-1.1	-3.06*	10.7	1.8	0.0642*
CCN(CC)c1ccc(N=Cc2c(O)n(Cc3ccccc3)c(=O)[nH]c2=O)cc1	0.7	27.0	-1.64	-8.27*	-11.0	-2.7	0.0485*
Cn1cccc1CNCCc1ccccc1	0.9	10.8	0.399	·	3.6	-4.9	·
C=CCN1C(=O)/C(=C/c2ccc(N3CCOCC3)o2)C(=O)NC1=S	0.8	15.4	0.141	·	2.3	3.3	·
CS(=O)(=O)N1CCN(C(=N)N[N+](=O)[O-])CC1	1.1	-14.7	0.405	-2.64*	-36.5	-3.6	0.0806
CC(C)(C)c1cc([N+](=O)[O-])cc(C(C)(C)C)c1O	0.8	17.1	0.0525	·	81.2	14.9	0.0813
SMILES	Diaph act CS	Diaph inh CS	Cl transport mod	ROMK primary	WT yeast gro inh	Lmaj promast	ROMK hit retest
COc1ccccc1OCCCn1cc(C=O)c2ccccc21	1	-4.6	0.321	-0.655	23.9	3.9	·
Cc1cccn2c(=O)c3cc(C(=O)N4CCC5(CC4)OCCO5)n(C)c3nc12	1	4.6	·	5.35*	33.1	-1.7	0.0943
CCN(CC)c1ccc(/C=C2\C(=O)NC(=S)N(C)C2=O)o1	·	·	-4.61	-6.35*	·	·	0.0283*
CN(C)c1ccc(NC(=O)CN2C(=O)CN=C(c3ccccc3)c3ccccc32)cc1	0.9	12.2	-0.76	·	5.1	-0.2	·
COC(=O)C(O)(c1ccc(NC(=S)NC(=O)c2ccc(Cl)cc2Cl)cc1)C(F)(F)F (stereo unspecified)	0.8	24.1	1.48	·	27.4	42.1	·
Cc1nc2sccc2c(=O)n1-c1ccccc1Cl	1	4.4	-0.221	0.225	-4.0	0.5	·
CCn1c(O)c(C=Nc2ccc(N3CCOCC3)cc2)c(=O)n(CC)c1=S	0.9	12.8	-0.0697	-6.62*	-11.3	-1.1	0.0446*
COc1cccc(CNC2CN3CCC2CC3)c1OC (stereo unspecified)	1	0.0	1.29	·	-3.4	-2.1	·
CC1CC(OC(=O)c2ccccc2)(c2ccccc2)C(C)CN1C (stereo unspecified)	·	·	0.0846	·	·	·	0.0695
O=C1OCc2cc(N=Nc3c(O)[nH]c(=O)[nH]c3=O)ccc21	·	·	0.63	-0.0719	·	·	·
CCOC(=O)C1=C(N)Oc2cc(C)oc(=O)c2C12C(=O)N1c3c(cccc32)C(C)CC1(C)C (stereo unspecified)	0.8	15.5	-0.568	-4.79*	9.1	2.4	0.0599*
COc1ccc(CCNCc2ccc(SC)cc2)cc1	0.9	5.2	0.446	·	-8.7	62.7*	0.0619*
